From ChEMBL document CHEMBL1122647 (J Med Chem, 1984)
Several values for one entry are separate records, joined by “and”; a condition that tells them apart may be missing. Identical values can stand only once.

What was measured:
L1210 = test: Compound was evaluated for its cytotoxicity against the L1210 murine leukemia cell culture; type: functional; settings: Mus musculus, read-out: ID50 (the source's name)
Mus musculus [1] = test: In vivo antitumor activity was evaluated against L1210 leukemia implanted mice by measuring T/C median after intraperitoneal administration of compound at 16 mg/kg; 21/9; type: functional
Method in brief: (§1)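 Male B6D2F1J mice, five per group, were inoculated ip with 10^5 L1210 cells on day 0. Treatment began on day 1, given ip in sterile water twice daily on days 1-4 and 7-10, with a single double-dose injection on each of days 5 and 6. Read-outs were percent body weight change over 7 days, survival range in days, treated/control median survival, and percent increase in life span.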

Mus musculus [2] = test: In vivo antitumor activity was evaluated against L1210 leukemia implanted mice by measuring 7-day weight change after intraperitoneal administration of compound at 32 mg/kg; type: functional
Method in brief: (§2)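 Groups of five male B6D2F1J mice were inoculated ip with 10^5 L1210 cells on day 0. Starting day 1, drug in sterile water was given ip bid on days 1-4 and 7-10, with a single double-dose injection on days 5 and 6. Percent body-weight change was recorded at day 7, along with survival range, median T/C and ILS.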

[3] = biological target: T1, Dihydrofolate reductase (Mus musculus) (UniProt P00375)
T1 sequence (whole entry): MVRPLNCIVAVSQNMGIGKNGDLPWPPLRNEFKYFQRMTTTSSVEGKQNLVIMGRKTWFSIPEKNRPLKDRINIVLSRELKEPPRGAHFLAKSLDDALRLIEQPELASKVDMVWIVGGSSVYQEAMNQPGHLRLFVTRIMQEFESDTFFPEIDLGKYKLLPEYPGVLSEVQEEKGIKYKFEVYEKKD

Mus musculus [4] = test: In vivo antitumor activity was evaluated against L1210 leukemia implanted mice by measuring percent increase in life span after intraperitoneal administration of compound at 16 mg/kg; type: functional
Method in brief: (§3)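 Male B6D2F1J mice, five per group, were implanted ip with 10^5 L1210 cells on day 0. Treatment began on day 1. Drug was given ip in sterile water, twice daily on days 1-4 and 7-10, and as a single double-dose injection on days 5 and 6. Survival was recorded in days (range, and median treated/control), with % ILS derived from it. Body-weight change at 7 days was also recorded.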

Mus musculus [5] = test: In vivo antitumor activity was evaluated against L1210 leukemia implanted mice by measuring 7-day weight change after intraperitoneal administration of compound at 16 mg/kg; type: functional; method in brief: as §2
Mus musculus [6] = test: In vivo antitumor activity was evaluated against L1210 leukemia implanted mice by measuring number of survival days after intraperitoneal administration of compound at 16 mg/kg; range 19-21; type: functional; method in brief: as §1
Mus musculus [7] = test: In vivo antitumor activity was evaluated against L1210 leukemia implanted mice by measuring number of survival days after intraperitoneal administration of compound at 32 mg/kg; range 21-24; type: functional; method in brief: as §1
Mus musculus [8] = test: In vivo antitumor activity was evaluated against L1210 leukemia implanted mice by measuring T/C median after intraperitoneal administration of compound at 32 mg/kg; 22/9; type: functional; method in brief: as §1
Mus musculus [9] = test: In vivo antitumor activity was evaluated against L1210 leukemia implanted mice by measuring number of survival days after intraperitoneal administration of compound at 16 mg/kg; at a range of 11-14; type: functional; method in brief: as §3
Mus musculus [10] = test: In vivo antitumor activity was evaluated against L1210 leukemia implanted mice by measuring percent increase in life span after intraperitoneal administration of compound at 32 mg/kg; type: functional; method in brief: as §3
Mus musculus [11] = test: In vivo antitumor activity was evaluated against L1210 leukemia implanted mice by measuring T/C median after intraperitoneal administration of compound at 16 mg/kg; T/C median=12/9; type: functional; method in brief: as §3
Mus musculus [12] = test: In vivo antitumor activity was evaluated against L1210 leukemia implanted mice by measuring number of survival days after intraperitoneal administration of compound at 32 mg/kg; at a range of 12-16; type: functional; method in brief: as §3
Mus musculus [13] = test: In vivo antitumor activity was evaluated against L1210 leukemia implanted mice by measuring T/C median after intraperitoneal administration of compound at 32 mg/kg; T/C median=13/9; type: functional; method in brief: as §3
Mus musculus [14] = test: In vivo antitumor activity was evaluated against L1210 leukemia implanted mice by measuring T/C median after intraperitoneal administration of compound at 1 mg/kg; T/C median=21/9; type: functional; method in brief: as §3
Mus musculus [15] = test: In vivo antitumor activity was evaluated against L1210 leukemia implanted mice by measuring 7-day weight change after intraperitoneal administration of compound at 0.5 mg/kg; type: functional; method in brief: as §2
Mus musculus [16] = test: In vivo antitumor activity was evaluated against L1210 leukemia implanted mice by measuring percent increase in life span after intraperitoneal administration of compound at 0.75 mg/kg; type: functional; method in brief: as §3
Mus musculus [17] = test: In vivo antitumor activity was evaluated against L1210 leukemia implanted mice by measuring percent increase in life span after intraperitoneal administration of compound at 0.5 mg/kg; type: functional; method in brief: as §3
Mus musculus [18] = test: In vivo antitumor activity was evaluated against L1210 leukemia implanted mice by measuring 7-day weight change after intraperitoneal administration of compound at 1 mg/kg; type: functional; method in brief: as §2
Mus musculus [19] = test: In vivo antitumor activity was evaluated against L1210 leukemia implanted mice by measuring T/C median after intraperitoneal administration of compound at 0.5 mg/kg; T/C median=16/9; type: functional; method in brief: as §3
Mus musculus [20] = test: In vivo antitumor activity was evaluated against L1210 leukemia implanted mice by measuring number of survival days after intraperitoneal administration of compound at 1 mg/kg; at a range of 3-22; type: functional; method in brief: as §3
Mus musculus [21] = test: In vivo antitumor activity was evaluated against L1210 leukemia implanted mice by measuring number of survival days after intraperitoneal administration of compound at 0.5 mg/kg; at a range of 15-18; type: functional; method in brief: as §3
Mus musculus [22] = test: In vivo antitumor activity was evaluated against L1210 leukemia implanted mice by measuring 7-day weight change after intraperitoneal administration of compound at 0.75 mg/kg; type: functional; method in brief: as §2
Mus musculus [23] = test: In vivo antitumor activity was evaluated against L1210 leukemia implanted mice by measuring percent increase in life span after intraperitoneal administration of compound at 1 mg/kg; type: functional; method in brief: as §3
Mus musculus [24] = test: In vivo antitumor activity was evaluated against L1210 leukemia implanted mice by measuring T/C median after intraperitoneal administration of compound at 0.75 mg/kg; T/C median=18/9; type: functional; method in brief: as §3
Mus musculus [25] = test: In vivo antitumor activity was evaluated against L1210 leukemia implanted mice by measuring number of survival days after intraperitoneal administration of compound at 0.75 mg/kg; at a range of 16-21; type: functional; method in brief: as §3

SMILES: CN(Cc1cnc2nc(N)nc(N)c2n1)c1ccc(C(=O)NC(CCS(=O)(=O)O)C(=O)O)cc1 (configuration not stated)
- IC50 (L1210): 0.18 µM
- Survival days (Mus musculus [1]): 21
- Weight change (Mus musculus [2]): -12%
- ID50 [3]: 0.041 µM
- Activity (Mus musculus [4]; 16 mg/kg): 155% and 144%
- Weight change (Mus musculus [5]): -9%
- Survival days (Mus musculus [6]): 19
- Survival days (Mus musculus [7]): 21
- Survival days (Mus musculus [8]): 22

SMILES: CN(Cc1cnc2nc(N)nc(N)c2n1)c1ccc(C(=O)NC(CS(=O)(=O)O)C(=O)O)cc1 (configuration not stated)
- Survival days (Mus musculus [9]): 11
- Activity (Mus musculus [10]): 44%
- IC50 (L1210): 0.34 µM
- Survival days (Mus musculus [11]): 12
- Activity (Mus musculus [2]): -1%
- ID50 [3]: 0.045 µM
- Survival days (Mus musculus [12]): 12
- Activity (Mus musculus [4]): 33%
- Survival days (Mus musculus [13]): 13
- Weight change (Mus musculus [5]): 2%

SMILES: CN(Cc1cnc2nc(N)nc(N)c2n1)c1ccc(C(=O)N[C@@H](CCC(=O)O)C(=O)O)cc1 [METHOTREXATE]
- IC50 (L1210): 0.012 µM
- Survival days (Mus musculus [14]): 21
- Weight change (Mus musculus [15]): -1%
- Activity (Mus musculus [16]): 100%
- Activity (Mus musculus [17]): 78%
- Weight change (Mus musculus [18]): -8%
- Survival days (Mus musculus [19]): 16
- Survival days (Mus musculus [20]): 3
- Survival days (Mus musculus [21]): 15
- Weight change (Mus musculus [22]): -5%
- Activity (Mus musculus [23]): 133%
- Survival days (Mus musculus [24]): 18
- Survival days (Mus musculus [25]): 16
